The results in this text go back to ChEMBL document CHEMBL1121508, “Synthesis of alpha-methylene-gamma-butyrolactones: a structure-activity relationship study of their allergenic power” (1980).

The structures appear in SMILES notation.

Format in all cases: functional
The species entered for experiment [1] is Cavia porcellus. Kind of experiment: Average skin reaction in guinea pig sensitized to the sesquiterpene alantolactone (toxic). In short, it runs like this: (§1)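 Female guinea pigs (albino Hartley and Himalayan spotted Füllingsdorf), 300–500 g, sensitized by Klečak's method. The hapten was emulsified in Freund's complete adjuvant and injected intradermally into the shaved nuchal region on alternate days, five injections in all. Skin reactions at elicitation were scored up to 3 (erythema plus swelling well beyond the test area) and 4 (necrosis or ulceration). Irritation thresholds were first set on untreated animals by the same elicitation procedure.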

For experiment [2], the species on record is Cavia porcellus. In words: Number of guinea pigs sensitized to alpha-methylene-gamma-butyrolactone (out of 10 guinea pigs). Further: test concentration or dose not given here. In short, it runs like this: as §1
The species entered for experiment [3] is Cavia porcellus. In words: Average skin reaction in guinea pig sensitized to alpha-methylene-gamma-butyrolactone (toxic). In short, it runs like this: as §1
Experiment [4] is filed under the species Cavia porcellus. Kind of experiment: Number of guinea pigs sensitized to the sesquiterpene isoalantolactone (out of 8 guinea pigs). Further: test concentration or dose not given here. The procedure, abridged:
as §1

The species entered for experiment [5] is Cavia porcellus. Kind of experiment: Average skin reaction in guinea pig sensitized to the sesquiterpene isoalantolactone (toxic). The procedure, abridged:
as §1

Experiment [6] is filed under the species Cavia porcellus. Kind of experiment: Number guinea pigs sensitized to the sesquiterpene alantolactone (out of 7 guinea pigs). Further: test concentration or dose not given here. The procedure, abridged:
as §1

Experiment [7] is filed under the species Cavia porcellus. Kind of experiment: Average skin reaction in guinea pig sensitized to alpha-methylene-gamma-butyrolactone. The procedure, abridged:
as §1

For experiment [8], the species on record is Cavia porcellus. In words: Average skin reaction in guinea pig sensitized to the sesquiterpene alantolactone*-toxic. The procedure, abridged: as §1
For experiment [9], the species on record is Cavia porcellus. Kind of experiment: Average skin reaction in guinea pig sensitized to the sesquiterpene isoalantolactone. The procedure, abridged: as §1
The species named for experiment [10] is Cavia porcellus. Kind of experiment: Open Epicutaneous tests were performed on guinea pigs sensitized to alpha-methylene-gamma-butyrolactone. Further: test concentration or dose not given here. In short, it runs like this:
as §1

Experiment [11] is filed under the species Cavia porcellus. In words: Average skin reaction in guinea pig sensitized to the sesquiterpene alantolactone. The procedure, abridged:
as §1

`C=C1CC(C)(c2ccccc2)OC1=O` (stereo not given): the Average skin reaction in the experiment filed under Cavia porcellus [1] stood at 1.1; in the experiment filed under Cavia porcellus [3], 0.4; in the experiment filed under Cavia porcellus [5], 1.3. Besides, the No. of sensitive in the experiment listed under Cavia porcellus [2] was determined as 5; in the experiment listed under Cavia porcellus [4] it was 8; in the experiment listed under Cavia porcellus [6], 7.

In the case of `C=C1CC(C(C)C)(C(C)C)OC1=O`, the No. of sensitive in the experiment listed under Cavia porcellus [2] was 0; in the experiment filed under Cavia porcellus [4], 6; in the experiment filed under Cavia porcellus [6], 6. Besides, the figures for the Average skin reaction in the experiment listed under Cavia porcellus [7], in the experiment listed under Cavia porcellus [8] and in the experiment filed under Cavia porcellus [9] were 0, 0.6 and 0.5, respectively.

In the case of `C=C1CC(c2ccccc2)(c2ccccc2)OC1=O`, the No. of sensitive is 0 in the experiment listed under Cavia porcellus [2], 5 in the experiment filed under Cavia porcellus [4] and 7 in the experiment listed under Cavia porcellus [6]. In addition, the Average skin reaction is listed as 0 in the experiment filed under Cavia porcellus [10], 0.4 in the experiment listed under Cavia porcellus [9] and 0.9 in the experiment filed under Cavia porcellus [11].

In the case of `C=C1CC(c2ccccc2)OC1=O` (stereo not given), the Average skin reaction in the experiment filed under Cavia porcellus [1] is given as 1.1; in the experiment filed under Cavia porcellus [3], 1.4; in the experiment listed under Cavia porcellus [5], 1.5. The No. of sensitive in the experiment filed under Cavia porcellus [2] is 10; in the experiment filed under Cavia porcellus [4], 8; in the experiment listed under Cavia porcellus [6] it was 7.

Turning to `C=C1CC2(OC1=O)C1CC3CC(C1)CC2C3` (stereo not given), the No. of sensitive was 2 in the experiment listed under Cavia porcellus [2], 8 in the experiment filed under Cavia porcellus [4] and 6 in the experiment listed under Cavia porcellus [6]. Moreover, the Average skin reaction in the experiment listed under Cavia porcellus [7] is on record as 0.1; in the experiment listed under Cavia porcellus [9], 0.8; in the experiment filed under Cavia porcellus [11], 0.8.

With `C=C1CC2(CC3CC4(CC(=C)C(=O)O4)CC3C2)OC1=O` (stereo not given), the No. of sensitive in the experiment filed under Cavia porcellus [2] is reported as 1; in the experiment filed under Cavia porcellus [4], 3; in the experiment filed under Cavia porcellus [6] it was 2. The Average skin reaction in the experiment listed under Cavia porcellus [7] is given as 0; in the experiment filed under Cavia porcellus [9], 0.2; in the experiment listed under Cavia porcellus [11] it was 0.2.

Turning to `C=C1C(=O)OC2CCCCC12` (stereo not given), the No. of sensitive came to 3 in the experiment filed under Cavia porcellus [2], 1 in the experiment filed under Cavia porcellus [4] and 1 in the experiment filed under Cavia porcellus [6]. The Average skin reaction in the experiment listed under Cavia porcellus [7], in the experiment listed under Cavia porcellus [9] and in the experiment filed under Cavia porcellus [11] was 0.1 throughout.

Take `C=C1CC(CCCCCCCCCCC)OC1=O` (stereo not given): the Average skin reaction in the experiment filed under Cavia porcellus [1] was 0.9; in the experiment listed under Cavia porcellus [3], 1; in the experiment filed under Cavia porcellus [5] it was 1.2. In addition, the No. of sensitive was 10 in the experiment listed under Cavia porcellus [2], 8 in the experiment listed under Cavia porcellus [4] and 7 in the experiment filed under Cavia porcellus [6].

On to `C=C1CC2(CCCc3ccccc32)OC1=O` (stereo not given), for which the Average skin reaction in the experiment listed under Cavia porcellus [1] is listed as 1.7; in the experiment filed under Cavia porcellus [5], 2; in the experiment listed under Cavia porcellus [7], 0.9. Also, the figures for the No. of sensitive in the experiment filed under Cavia porcellus [2], in the experiment listed under Cavia porcellus [4] and in the experiment filed under Cavia porcellus [6] were 10, 8 and 7, respectively.

Regarding `C=C1CC2(CC3CCC2C3)OC1=O` (stereo not given), the No. of sensitive in the experiment listed under Cavia porcellus [2] is recorded as 0; in the experiment listed under Cavia porcellus [4], 4; in the experiment listed under Cavia porcellus [6], 4. In addition, the Average skin reaction in the experiment listed under Cavia porcellus [7] was found to be 0; in the experiment filed under Cavia porcellus [9] it was 0.2; in the experiment filed under Cavia porcellus [11], 0.3.
